Assay results as given in ChEMBL document CHEMBL1141218, “Further structure-activity relationship studies of piperidine-based monoamine transporter inhibitors: effects of piperidine ring stereochemistry on potency. Identification of norepinephrine transporter selective ligands and broad-spectrum transporter inhibitors” (J Med Chem, 2005).

Legend:
[1] = target: Monoamine transporters; serotonin & dopamine (Rattus norvegicus) (UniProt P31652+P23977); assay: Selectivity towards rat SERT over DAT; assay type: protein assay
[2] = target: Sodium-dependent serotonin transporter (Rattus norvegicus, UniProt P31652); assay: Ability to inhibit [3H]5-HT uptake through SERT in rat synaptosomes; assay type: subcellular, Brain
Outline: (§1)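 Uptake inhibition values given as Ki. Each experiment tested six drug concentrations in triplicate, with two to four independent experiments per compound. Values are means ± SEM.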

[3] = target: Norepinephrine transporter (Rattus norvegicus, UniProt Q9WTR4); assay: Ability to inhibit [3H]NE uptake through NET in rat synaptosomes; assay type: subcellular, Brain; outline: as §1
[4] = target: Sodium-dependent dopamine transporter (Rattus norvegicus, UniProt P23977); assay: Ability to inhibit [3H]DA uptake through DAT in rat synaptosomes; assay type: subcellular, Brain; outline: as §1
Sodium-dependent dopamine transporter, sequence (P23977 whole entry): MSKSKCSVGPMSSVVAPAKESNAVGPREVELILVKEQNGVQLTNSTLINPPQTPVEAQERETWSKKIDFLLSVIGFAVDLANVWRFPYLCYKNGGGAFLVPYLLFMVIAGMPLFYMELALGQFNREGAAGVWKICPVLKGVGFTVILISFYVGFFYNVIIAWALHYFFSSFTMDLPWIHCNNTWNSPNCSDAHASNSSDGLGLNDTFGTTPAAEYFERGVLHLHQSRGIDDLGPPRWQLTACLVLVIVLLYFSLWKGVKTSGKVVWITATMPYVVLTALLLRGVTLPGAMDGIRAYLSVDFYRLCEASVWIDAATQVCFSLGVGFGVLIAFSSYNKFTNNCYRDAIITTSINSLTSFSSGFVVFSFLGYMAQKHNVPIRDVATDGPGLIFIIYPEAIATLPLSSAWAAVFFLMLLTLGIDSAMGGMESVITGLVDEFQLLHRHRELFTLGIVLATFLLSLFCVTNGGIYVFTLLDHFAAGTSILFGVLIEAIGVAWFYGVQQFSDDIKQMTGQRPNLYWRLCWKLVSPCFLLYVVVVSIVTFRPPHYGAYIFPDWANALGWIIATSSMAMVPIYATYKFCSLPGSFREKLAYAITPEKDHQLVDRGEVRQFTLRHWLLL

Sodium-dependent serotonin transporter, sequence (P31652 whole entry): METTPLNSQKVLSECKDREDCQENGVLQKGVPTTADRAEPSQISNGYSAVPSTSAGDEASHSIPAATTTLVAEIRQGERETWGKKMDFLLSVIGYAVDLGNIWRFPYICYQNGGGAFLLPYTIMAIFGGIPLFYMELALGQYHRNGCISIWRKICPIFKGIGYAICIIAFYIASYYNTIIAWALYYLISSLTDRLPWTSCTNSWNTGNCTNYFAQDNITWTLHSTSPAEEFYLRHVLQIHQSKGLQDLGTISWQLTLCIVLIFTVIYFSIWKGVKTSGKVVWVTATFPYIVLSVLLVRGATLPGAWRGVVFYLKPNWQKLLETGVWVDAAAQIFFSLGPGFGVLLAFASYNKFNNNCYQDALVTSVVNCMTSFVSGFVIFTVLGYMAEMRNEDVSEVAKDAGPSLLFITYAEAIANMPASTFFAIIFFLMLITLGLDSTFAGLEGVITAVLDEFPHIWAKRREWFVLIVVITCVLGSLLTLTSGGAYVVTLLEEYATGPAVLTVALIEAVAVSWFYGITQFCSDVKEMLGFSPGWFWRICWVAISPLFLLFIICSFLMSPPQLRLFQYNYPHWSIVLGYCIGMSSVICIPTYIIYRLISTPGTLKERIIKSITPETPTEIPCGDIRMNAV
Monoamine transporters; serotonin & dopamine (Rattus norvegicus), sequence (P23977 whole entry, looked up): as the sequence (P23977 whole entry) above
Monoamine transporters; serotonin & dopamine (Rattus norvegicus), sequence (P31652 whole entry, looked up): as the sequence (P31652 whole entry) above
Norepinephrine transporter, sequence (Q9WTR4 whole entry): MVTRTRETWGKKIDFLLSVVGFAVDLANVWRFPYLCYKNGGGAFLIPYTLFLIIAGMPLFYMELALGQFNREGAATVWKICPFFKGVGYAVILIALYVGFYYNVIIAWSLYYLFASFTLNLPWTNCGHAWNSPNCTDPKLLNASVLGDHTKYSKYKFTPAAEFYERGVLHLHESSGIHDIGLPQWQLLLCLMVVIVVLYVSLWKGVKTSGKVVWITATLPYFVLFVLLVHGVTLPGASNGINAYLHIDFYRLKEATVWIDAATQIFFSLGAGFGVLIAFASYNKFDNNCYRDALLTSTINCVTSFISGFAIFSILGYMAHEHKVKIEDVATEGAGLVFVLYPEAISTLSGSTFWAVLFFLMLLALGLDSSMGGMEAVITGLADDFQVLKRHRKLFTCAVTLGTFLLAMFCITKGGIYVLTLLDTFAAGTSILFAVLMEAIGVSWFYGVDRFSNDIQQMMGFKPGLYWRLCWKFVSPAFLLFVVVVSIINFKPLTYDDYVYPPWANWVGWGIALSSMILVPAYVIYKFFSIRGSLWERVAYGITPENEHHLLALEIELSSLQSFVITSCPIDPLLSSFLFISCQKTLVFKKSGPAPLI

| Structure (SMILES) | Ratio Ki [1] | Ki [2] [nM] | Ki [3] [nM] | Ki [4] [nM] |
| --- | --- | --- | --- | --- |
| CN1CC[C@H](c2ccc(Cl)cc2)[C@H](CSCCO)C1 | 5 | 185 | 26 | 37 |
| CN1CC[C@H](c2ccc(Cl)cc2)[C@H](CSCC(=O)N2CCCCC2)C1 | 1.22 | 42 | 13 | 34 |
| CN1CC[C@@H](c2ccc(Cl)cc2)[C@@H](CSCCO)C1 | 1.91 | 305 | > 3000 | 160 |
| CN1CC[C@@H](c2ccc(Cl)cc2)[C@H](CSCCO)C1 | 0.69 | 129 | 123 | 185 |
| CN1CC[C@@H](c2ccc(Cl)cc2)[C@@H](CSCC(=O)Nc2cccc3ccccc23)C1 | 1.06 | 108 | 101 | 102 |
| CN1CC[C@@H](c2ccc(Cl)cc2)[C@H](CSCC(=O)N2CCCCC2)C1 | < 0.06 | 190 | 82 | > 3000 |
| CN1CC[C@@H](c2ccc(Cl)cc2)[C@@H](CSCC(=O)N2CCCCC2)C1 | < 0.19 | 572 | 134 | > 3000 |
| COC(=O)CSC[C@@H]1CN(C)CC[C@@H]1c1ccc(Cl)cc1 | 4.88 | 182 | 22 | 38 |
| COC(=O)CSC[C@@H]1CN(C)CC[C@H]1c1ccc(Cl)cc1 | 0.03 | 69 | 57 | 2620 |
| CN1CC[C@@H](c2ccc(Cl)cc2)[C@H](CSCC(=O)NCc2ccccc2)C1 | 0.48 | 753 | 32 | 1570 |
| CN1CC[C@@H](c2ccc(Cl)cc2)[C@@H](CSCC(=O)NCc2ccccc2)C1 | 0.07 | 22 | 54 | 302 |
| CNC(=O)CSC[C@@H]1CN(C)CC[C@@H]1c1ccc(Cl)cc1 |  | 347 |  | 311 |
| CN1CC[C@H](c2ccc(Cl)cc2)[C@H](CSCC(=O)NCc2ccccc2)C1 | 5.81 | 23 | 85 | 3.9 |
| CC(C)NC(=O)CSC[C@@H]1CN(C)CC[C@H]1c1ccc(Cl)cc1 | 0.21 | 138 | 67 | 663 |
| CN1CC[C@@H](c2ccc(Cl)cc2)[C@H](CSCC(=O)N(C)C)C1 | < 0.06 | 186 | 218 | > 3000 |
| CC(=O)OCCSC[C@@H]1CN(C)CC[C@H]1c1ccc(Cl)cc1 | 0.24 | 130 | 52 | 536 |
| CN1CC[C@@H](c2ccc(Cl)cc2)[C@@H](CSCC(=O)Nc2ccccc2)C1 | 1.13 | 91 | 1060 | 80 |

| Structure (SMILES) | Ratio Ki [1] | Ki [2] [nM] | Ki [3] [nM] | Ki [4] [nM] |
| --- | --- | --- | --- | --- |
| CC(=O)OCCSC[C@H]1CN(C)CC[C@H]1c1ccc(Cl)cc1 | 0.71 | 125 | 610 | 177 |
| CC(=O)OCCSC[C@@H]1CN(C)CC[C@@H]1c1ccc(Cl)cc1 | 10.1 | 469 | 30 | 46 |
| CN1CC[C@@H](c2ccc(Cl)cc2)[C@@H](CSCC(=O)NCCc2ccccc2)C1 | 1.08 | 121 | 100 | 112 |
| CNC(=O)CSC[C@@H]1CN(C)CC[C@H]1c1ccc(Cl)cc1 |  | 116 |  | 164 |
| COC(=O)[C@H]1CN(C)CC[C@H]1c1ccc(Cl)cc1 | 0.04 | 56 | 415 | 1560 |
| CN1CC[C@H](c2ccc(Cl)cc2)[C@H](CSCC(=O)N(C)C)C1 | 0.53 | 8.8 | 63 | 17 |
| CC(C)NC(=O)CSC[C@H]1CN(C)CC[C@H]1c1ccc(Cl)cc1 | 0.25 | 36 | 11 | 142 |
| CN1CC[C@H](c2ccc(Cl)cc2)[C@H](CSCC(N)=O)C1 | 0.39 | 21 | 69 | 54 |
| CN1CC[C@@H](c2ccc(Cl)cc2)[C@H](CSCCOC(=O)c2ccccc2)C1 | 0.19 | 71 | 56 | 378 |
| CNC(=O)CSC[C@H]1CN(C)CC[C@H]1c1ccc(Cl)cc1 |  | 1770 |  | 215 |
| CN1CC[C@@H](c2ccc(Cl)cc2)[C@@H](CSCC(=O)N(C)C)C1 | 0.98 | 173 | 47 | 176 |
| COC(=O)CSC[C@H]1CN(C)CC[C@H]1c1ccc(Cl)cc1 | 0.67 | 403 | 98 | 598 |
| CN1CC[C@@H](c2ccc(Cl)cc2)[C@@H](CSCCOC(=O)c2ccccc2)C1 | 0.18 | 270 | 143 | 1470 |
| CN1CC[C@@H](c2ccc(Cl)cc2)[C@H](CSCC(=O)NCCc2ccccc2)C1 | 2.97 | 68 | 178 | 23 |
| CN1CC[C@@H](c2ccc(Cl)cc2)[C@H](CSCC(N)=O)C1 | 0.49 | 545 | 53 | 1100 |
| CC(C)NC(=O)CSC[C@@H]1CN(C)CC[C@@H]1c1ccc(Cl)cc1 | 11.5 | 154 | 16 | 13 |
